Measurements from ChEMBL document CHEMBL1208682, “New quinoline derivatives: synthesis and investigation of antibacterial and antituberculosis properties” (2010).
In brackets after ≈: the same amount, converted by molar mass.

Columns and labels:
Type in all cases: functional
Staphylococcus aureus = test: Antibacterial activity against Staphylococcus aureus ATCC 25923 after 3 to 4 days by serial plate dilution method; conditions: for MIC: Staphylococcus aureus, ATCC 25923
Pseudomonas aeruginosa = test: Antibacterial activity against Pseudomonas aeruginosa ATCC 27853 after 3 to 4 days by serial plate dilution method; conditions: for MIC: Pseudomonas aeruginosa, ATCC 27853
[1] = test system: Mycobacterium tuberculosis; test: Antituberculosis activity against Mycobacterium tuberculosis H37Rv ATCC 27294 after 7 days using resazurin dye by broth microdilution assay; conditions: H37Rv ATCC 27294, 168 h
Outline: (§1)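 M. tuberculosis H37Rv grown in Middlebrook 7H9 with 10% OADC and 0.5% glycerol, adjusted to McFarland 1.0. Compounds were dissolved in DMF as stocks and tested at final levels of 1.56, 3.12, 6.25, 12.5, 25 and 50 in 96-well REMA. Controls were DMF-only, growth, rifampicin and isoniazid. After 7 days at 37 °C, 0.01% resazurin was added for 24 h and the colour change read.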

[2] = test system: Mycobacterium tuberculosis; test: Antituberculosis activity against Mycobacterium tuberculosis at MIC concentration after 7 days using resazurin dye by broth microdilution assay; outline: as §1
Escherichia coli = test: Antibacterial activity against Escherichia coli ATCC 25922 after 3 to 4 days by serial plate dilution method; conditions: for MIC: Escherichia coli, ATCC 25922
Klebsiella pneumoniae = test: Antibacterial activity against recultured Klebsiella pneumoniae after 3 to 4 days by serial plate dilution method; conditions: for MIC: Klebsiella pneumoniae
[3] = test system: Mycobacterium tuberculosis; test: Antituberculosis activity against Mycobacterium tuberculosis; outline: as §1

SMILES | diameter of the inhibition zone (DIZ) (Staphylococcus aureus) | MIC (Staphylococcus aureus) | diameter of the inhibition zone (DIZ) (Pseudomonas aeruginosa) | MIC (Pseudomonas aeruginosa) | MIC [1] | inhibition (INH) [2] | diameter of the inhibition zone (DIZ) (Escherichia coli) | MIC (Escherichia coli) | diameter of the inhibition zone (DIZ) (Klebsiella pneumoniae) | MIC (Klebsiella pneumoniae) | MIC [3]
Cn1cccc1/C=N/Nc1cc(C(F)(F)F)nc2c(C(F)(F)F)cccc12 | 22 mm | 6.25 µg/mL (≈ 16.2 µM) | 24 mm | 6.25 µg/mL (≈ 16.2 µM) | 12.5 µM (≈ 4.83 µg/mL) | <90% | 20 mm | 6.25 µg/mL (≈ 16.2 µM) | 21 mm | 6.25 µg/mL (≈ 16.2 µM) | 
FC(F)(F)c1cc(N/N=C/c2ccc3nonc3c2)c2cccc(C(F)(F)F)c2n1 | 18 mm | 6.25 µg/mL (≈ 14.7 µM) | 24 mm | 6.25 µg/mL (≈ 14.7 µM) | 12.5 µM (≈ 5.32 µg/mL) | <90% | 22 mm | 6.25 µg/mL (≈ 14.7 µM) | 20 mm | 6.25 µg/mL (≈ 14.7 µM) | 
Cn1nnc2cc(/C=N/Nc3cc(C(F)(F)F)nc4c(C(F)(F)F)cccc34)ccc21 | 22 mm | 6.25 µg/mL (≈ 14.3 µM) | 24 mm | 6.25 µg/mL (≈ 14.3 µM) | 12.5 µM (≈ 5.48 µg/mL) | <90% | 20 mm | 6.25 µg/mL (≈ 14.3 µM) | 21 mm | 6.25 µg/mL (≈ 14.3 µM) | 
Cc1cccc2c(/C=N/Nc3cc(C(F)(F)F)nc4c(C(F)(F)F)cccc34)c[nH]c12 | 24 mm | 6.25 µg/mL (≈ 14.3 µM) | 24 mm | 6.25 µg/mL (≈ 14.3 µM) | 6.25 µM (≈ 2.73 µg/mL) | 95% | 27 mm | 6.25 µg/mL (≈ 14.3 µM) | 19 mm | 6.25 µg/mL (≈ 14.3 µM) | 
Cc1nc[nH]c1/C=N/Nc1cc(C(F)(F)F)nc2c(C(F)(F)F)cccc12 | 24 mm | 6.25 µg/mL (≈ 16.1 µM) | 25 mm | 6.25 µg/mL (≈ 16.1 µM) | 3.12 µM (≈ 1.21 µg/mL) | 99% | 26 mm | 6.25 µg/mL (≈ 16.1 µM) | 22 mm | 6.25 µg/mL (≈ 16.1 µM) | 
O=C(NNc1cc(C(F)(F)F)nc2c(C(F)(F)F)cccc12)Nc1ccc(F)cc1 | 10 mm | 12.5 µg/mL (≈ 28.9 µM) | 14 mm | 12.5 µg/mL (≈ 28.9 µM) | 12.5 µM (≈ 5.4 µg/mL) | <90% | 10 mm | 12.5 µg/mL (≈ 28.9 µM) | <10 mm | 50 µg/mL (≈ 116 µM) | 
COc1ccccc1NC(=O)NNc1cc(C(F)(F)F)nc2c(C(F)(F)F)cccc12 | 21 mm | 6.25 µg/mL (≈ 14.1 µM) | 22 mm | 6.25 µg/mL (≈ 14.1 µM) | 12.5 µM (≈ 5.55 µg/mL) | <90% | 24 mm | 6.25 µg/mL (≈ 14.1 µM) | 18 mm | 6.25 µg/mL (≈ 14.1 µM) | 
Cc1cc(C)cc(NC(=O)NNc2cc(C(F)(F)F)nc3c(C(F)(F)F)cccc23)c1 | 23 mm | 6.25 µg/mL (≈ 14.1 µM) | 24 mm | 6.25 µg/mL (≈ 14.1 µM) | 6.25 µM (≈ 2.76 µg/mL) | 95% | 20 mm | 6.25 µg/mL (≈ 14.1 µM) | 22 mm | 6.25 µg/mL (≈ 14.1 µM) | 
OC(c1cc(C(F)(F)F)nc2c(C(F)(F)F)cccc12)C1CCCCN1 (stereo unspecified) [MEFLOQUINE] |  |  |  |  |  |  |  |  |  |  | 25 µg/mL (≈ 66.1 µM)
